Reference: the array DNA melting data of Ke et al. (doi:10.1101/2024.01.08.574731)

Columns and labels:
[1] = folding enthalpy; higher = less favourable; fluorescence melt of hairpins on a sequencing array, two-state fit; settings: sodium 0.088 M
Outline: (§1)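 To match UV melts, fitted temperatures were raised by 9.35 °C. These fits were bootstrapped two-state models that gave melting temperature and folding enthalpy, combined by inverse variance over four replicates. The input was normalised Cy3 fluorescence of library hairpins with annealed Cy3 and quencher oligos on a sequenced MiSeq flow cell, imaged in 50 mM Na-HEPES pH 8.0, 25 mM NaCl in 2.5 °C steps up to 60 °C.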

[2] = melting temperature; fluorescence melt of hairpins on a sequencing array, two-state fit, raised by 9.35 °C to match UV melts; settings: sodium 0.088 M
Outline: as §1

| Sequence | folding enthalpy [1] | Tm [2] |
| --- | --- | --- |
| GATCTCATAGAGATC ((((((...)))))) | -38.3 kcal/mol | 55.2 °C |
| GATCTCATCGGAGATC ((((((....)))))) | -36.1 kcal/mol | 52.8 °C |
| GATCTCATGGGAGATC ((((((....)))))) | -37 kcal/mol | 54 °C |
| GATCTCATTAGAGATC ((((((....)))))) | -35 kcal/mol | 57.1 °C |
| GATCTCCAAAGAGATC ((((((....)))))) | -35.6 kcal/mol | 52.5 °C |
| GATCTCCACAGAGATC ((((((....)))))) | -32.4 kcal/mol | 55.7 °C |
| GATCTCCACGAGATC ((((((...)))))) | -42 kcal/mol | 53.6 °C |
| GATCTCCATCGAGATC ((((((....)))))) | -34.4 kcal/mol | 50.7 °C |
| GATCTCCATGAGATC ((((((...)))))) | -42.1 kcal/mol | 53.3 °C |
| GATCTCCCATGAGATC ((((((....)))))) | -34.4 kcal/mol | 51.6 °C |
| GATCTCCCCCGAGATC ((((((....)))))) | -36 kcal/mol | 51.5 °C |
| GATCTCCCGAGAGATC ((((((....)))))) | -38.6 kcal/mol | 52.7 °C |
| GATCTCCCTGAGATC ((((((...)))))) | -34.7 kcal/mol | 55.3 °C |
| GATCTCCGAAAGGAAATC (((.(((....))).))) | -25.1 kcal/mol | 34.2 °C |
| GATCTCCGAAGAGATC ((((((....)))))) | -40.6 kcal/mol | 54 °C |
| GATCTCCGAGAGATC ((((((...)))))) | -35.2 kcal/mol | 51 °C |
| GATCTCCTAAGAGATC ((((((....)))))) | -42.6 kcal/mol | 53.6 °C |
| GATCTCCTAGAGATC ((((((...)))))) | -35.1 kcal/mol | 53 °C |
| GATCTCCTCTGAGATC ((((((....)))))) | -31.3 kcal/mol | 51.8 °C |
| GATCTCGAACGAGATC ((((((....)))))) | -40.8 kcal/mol | 60.2 °C |
| GATCTCGAATGAGATC ((((((....)))))) | -39.5 kcal/mol | 57.5 °C |
| GATCTCGATAGAGATC ((((((....)))))) | -36 kcal/mol | 66.8 °C |
| GATCTCGCAGGAGATC ((((((....)))))) | -50.6 kcal/mol | 57.5 °C |
| GATCTCGCCGGAGATC ((((((....)))))) | -35.5 kcal/mol | 54.4 °C |

| Sequence | folding enthalpy [1] | Tm [2] |
| --- | --- | --- |
| GATCTCGCGAGAGATC ((((((....)))))) | -42.1 kcal/mol | 64.2 °C |
| GATCTCGGAAACGGGATC ((((.((....)).)))) | -35 kcal/mol | 51.3 °C |
| GATCTCGGCGGAGATC ((((((....)))))) | -48.8 kcal/mol | 55.4 °C |
| GATCTCGGGTGAGATC ((((((....)))))) | -30 kcal/mol | 52.2 °C |
| GATCTCGTTGAGATC ((((((...)))))) | -37.8 kcal/mol | 54.9 °C |
| GATCTCTACCGAGATC ((((((....)))))) | -37.1 kcal/mol | 51.7 °C |
| GATCTCTAGGGAGATC ((((((....)))))) | -39.7 kcal/mol | 53.1 °C |
| GATCTCTATGAGATC ((((((...)))))) | -31.3 kcal/mol | 54.6 °C |
| GATCTCTCGTGAGATC ((((((....)))))) | -40 kcal/mol | 52.5 °C |
| GATCTCTGAAGAGATC ((((((....)))))) | -35.2 kcal/mol | 54.2 °C |
| GATCTCTGCGGAGATC ((((((....)))))) | -43.7 kcal/mol | 55.9 °C |
| GATCTCTGGCGAGATC ((((((....)))))) | -33.6 kcal/mol | 51.6 °C |
| GATCTCTGGGGAGATC ((((((....)))))) | -41.2 kcal/mol | 56.4 °C |
| GATCTCTGGTGAGATC ((((((....)))))) | -34.1 kcal/mol | 52.4 °C |
| GATCTCTGTAGAGATC ((((((....)))))) | -44.1 kcal/mol | 56.5 °C |
| GATCTCTTAAGAGATC ((((((....)))))) | -37.3 kcal/mol | 54.2 °C |
| GATCTCTTTGAGATC ((((((...)))))) | -32.1 kcal/mol | 55.8 °C |
| GATCTGAACCCAGATC ((((((....)))))) | -28.8 kcal/mol | 46.1 °C |
| GATCTGAAGCAGATC ((((((...)))))) | -27.9 kcal/mol | 45.7 °C |
| GATCTGAAGCCAGATC ((((((....)))))) | -33.2 kcal/mol | 45.5 °C |
| GATCTGAAGGCAGATC ((((((....)))))) | -41.9 kcal/mol | 45.3 °C |
| GATCTGAATACAGATC ((((((....)))))) | -39.7 kcal/mol | 47.7 °C |
| GATCTGACTGCAGATC ((((((....)))))) | -23.7 kcal/mol | 47 °C |
| GATCTGAGAGCAGATC ((((((....)))))) | -37.2 kcal/mol | 46.1 °C |

| Sequence | folding enthalpy [1] | Tm [2] |
| --- | --- | --- |
| GATCTGAGATCAGATC ((((((....)))))) | -36.1 kcal/mol | 49.2 °C |
| GATCTGAGCCAGATC ((((((...)))))) | -41.7 kcal/mol | 47 °C |
| GATCTGAGTACAGATC ((((((....)))))) | -30.9 kcal/mol | 49.6 °C |
| GATCTGAGTGCAGATC ((((((....)))))) | -31.1 kcal/mol | 49.2 °C |
| GATCTGATAGCAGATC ((((((....)))))) | -34.4 kcal/mol | 46.8 °C |
| GATCTGATCCAGATC ((((((...)))))) | -35.2 kcal/mol | 47.6 °C |
| GATCTGATCCCAGATC ((((((....)))))) | -27.2 kcal/mol | 47 °C |
| GATCTGATCTCAGATC ((((((....)))))) | -37.1 kcal/mol | 51.1 °C |
| GATCTGATGCCAGATC ((((((....)))))) | -33.4 kcal/mol | 47.5 °C |
| GATCTGATTCAGATC ((((((...)))))) | -35.8 kcal/mol | 48.7 °C |
| GATCTGCAAACAGATC ((((((....)))))) | -35.9 kcal/mol | 48.5 °C |
| GATCTGCAACAGATC ((((((...)))))) | -28.8 kcal/mol | 46.3 °C |
| GATCTGCACGCAGATC ((((((....)))))) | -33.1 kcal/mol | 58.8 °C |
| GATCTGCAGGCAGATC ((((((....)))))) | -32.7 kcal/mol | 60.2 °C |
| GATCTGCATACAGATC ((((((....)))))) | -43.2 kcal/mol | 52.1 °C |
| GATCTGCATGCAGATC ((((((....)))))) | -46.5 kcal/mol | 62.4 °C |
| GATCTGCCAACAGATC ((((((....)))))) | -38.3 kcal/mol | 50 °C |
| GATCTGCCGCAGATC ((((((...)))))) | -41.5 kcal/mol | 48.1 °C |
| GATCTGCCGGCAGATC ((((((....)))))) | -53.3 kcal/mol | 62.3 °C |
| GATCTGCCTCAGATC ((((((...)))))) | -29.1 kcal/mol | 48.7 °C |
| GATCTGCGAACAGATC ((((((....)))))) | -33.5 kcal/mol | 49.4 °C |
| GATCTGCGATCAGATC ((((((....)))))) | -33.9 kcal/mol | 47.1 °C |
| GATCTGCGCGCAGATC ((((((....)))))) | -50.8 kcal/mol | 66.7 °C |
| GATCTGCGGCCAGATC ((((((....)))))) | -27.4 kcal/mol | 48.6 °C |
